# Measurements gathered from unrelated publications.
# Target: Activin receptor type-1 (ACVR1, Homo sapiens, UniProt Q04771)
# Sequence (Q04771 1-509, as in one of the studies): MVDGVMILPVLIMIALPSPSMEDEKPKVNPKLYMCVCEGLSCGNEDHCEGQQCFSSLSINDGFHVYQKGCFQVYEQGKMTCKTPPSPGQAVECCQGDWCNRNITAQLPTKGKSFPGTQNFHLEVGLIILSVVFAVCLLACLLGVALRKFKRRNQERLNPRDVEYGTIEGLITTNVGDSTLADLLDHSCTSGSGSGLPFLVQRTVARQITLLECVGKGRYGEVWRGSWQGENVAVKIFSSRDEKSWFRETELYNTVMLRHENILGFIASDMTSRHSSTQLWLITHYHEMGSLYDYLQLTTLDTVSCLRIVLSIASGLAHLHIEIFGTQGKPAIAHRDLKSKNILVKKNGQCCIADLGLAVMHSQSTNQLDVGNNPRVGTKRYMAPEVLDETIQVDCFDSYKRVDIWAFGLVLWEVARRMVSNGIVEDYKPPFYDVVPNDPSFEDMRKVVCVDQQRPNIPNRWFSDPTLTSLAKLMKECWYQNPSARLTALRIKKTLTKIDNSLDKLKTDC
SMILES,assay,setting,quantity,value
N#CC1(c2ccccn2)CCN(Cc2cc(C(=O)O)c(=O)n3ccccc23)CC1,"cell-free assay, competition with immobilised ligand",1 µM,remaining binding,96%
CC(C)(C)c1cc(C=C(C#N)C#N)cc(Br)c1O,"enzyme activity, inhibitor",0.5 µM,remaining activity,102%
Cn1cncc1[C@](O)(COc1ccc(C#N)cc1-c1ccc(OC(F)(F)F)cc1)c1ccc(C#N)cc1,"cell-free assay, competition with immobilised ligand",1 µM,remaining binding,78%
Cn1cc(-c2cccc(N3CCc4c(sc5c4CC(C)(C)C5)C3=O)c2CO)cc(Nc2ccncn2)c1=O,"enzyme activity, inhibitor",1 µM,inhibition,-1%
O=c1[nH]c2ccccc2n1C1CCN(Cc2ccc(-c3[nH]c4cc5ncnc5cc4nc3-c3ccccc3)cc2)CC1,cell-free assay,0.5 µM,remaining signal,102%
Cc1nn(C)cc1-c1nc2c(N3CCN(Cc4ccc(Cl)cc4)CC3)c(Cl)cnc2[nH]1,"binding, competition with immobilised ligand",1 µM,remaining binding,90%
Nc1ncc(-c2nc(N3CCOCC3)nc(N3CCOCC3)n2)c(C(F)F)n1,"cell-free assay, competition with immobilised ligand",10 µM,remaining binding,83%
COc1ncccc1-c1cnn2ccc(N3CCN(C(=O)OC(C)C)CC3)nc12,"binding, competition with immobilised ligand",1 µM,remaining binding,72%
